Source: ChEMBL document CHEMBL3826890, “Synthesis and properties of peptide nucleic acid labeled at the N-terminus with HiLyte Fluor 488 fluorescent dye” (Bioorg Med Chem, 2016)
Blank lines part the entries; values can stand above or below the molecule they belong to.

How the values were obtained:
HEK293 [1] = assay: Drug degradation in HEK293 cells assessed as photobleaching rate at 1 uM after 4 scans using FAM-labeled compound by DAPI staining-based laser scanning microscopic method; type: ADME, cell-based; conditions: human, hek293, 1 µM
Procedure, shortened: (§1)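 Live HEK293 cells incubated 12 h at 37 °C with 1 µM labeled PNA in Opti-MEM, then nuclei stained with DAPI. Laser scanning confocal images (63× objective) taken at 32-s intervals over 30 min, scan average 8. Photostability given as MFI of each scan divided by MFI of the first scan, as a percentage. Mean of three experiments.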

HEK293 [2] = assay: Drug degradation in HEK293 cells assessed as photobleaching rate at 1 uM after 12 scans using FAM-labeled compound by DAPI staining-based laser scanning microscopic method; type: ADME, cell-based; conditions: human, hek293, 1 µM; procedure, shortened: as §1
HEK293 [3] = assay: Drug uptake in HEK293 cells at 1 uM after 12 hrs using FAM-labeled compound by flow cytometric method; type: ADME, cell-based; conditions: human, hek293, 12 h
Procedure, shortened: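 HEK293 cells incubated 12 h at 37 °C with 1 µM labeled PNA in Opti-MEM. Cells harvested, resuspended in DPBS and analysed by flow cytometry.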

[4] = Binding affinity to dsRNA (unknown origin) after 350 to 600 secs by isothermal titration calorimetry assay
[5] = Drug uptake in cytoplasm of human Caco2 cells at 1 uM after 24 hrs using HF488-labeled compound by lysotracker deep red/DAPI based fluorescence assay; type: ADME, cell-based; conditions: caco-2, 24 h
Procedure, shortened: (§2)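 Cells treated with 1 µM HF488-labeled PNA in Opti-MEM at 37 °C, 10% CO2, for 24 h. Acidic organelles then stained with LysoTracker Deep Red and nuclei with DAPI. Intracellular localization assessed by fluorescence microscopy.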

[6] = Drug uptake in cytoplasm of HEK293 cells at 1 uM after 24 hrs using HF488-labeled compound by lysotracker deep red/DAPI based fluorescence assay; type: ADME, cell-based; conditions: human, hek293, 24 h; procedure, shortened: as §2
[7] = Drug uptake in cytoplasm of human MDA-MB-231 cells at 1 uM after 24 hrs using HF488-labeled compound by lysotracker deep red/DAPI based fluorescence assay; type: ADME, cell-based; conditions: mda-mb-231, 24 h; procedure, shortened: as §2
[8] = Drug uptake in cytoplasm of human U87MG cells at 1 uM after 24 hrs using HF488-labeled compound by lysotracker deep red/DAPI based fluorescence assay; type: ADME, cell-based; conditions: u-87mg atcc; procedure, shortened: as §2
HEK293 [9] = assay: Fluorescence intensity in buffer at 1 uM at pH 5 to 8 at 25 degC after 12 hrs using 6'-HF488-labeled compound by fluorescence spectroscopy; conditions: pH 5, 12 h
HEK293 [10] = assay: Fluorescence intensity in buffer at 1 uM at pH 5 to 8 at 25 degC after 12 hrs using 5'-HF488-labeled compound by fluorescence spectroscopy; conditions: pH 5, 12 h
HEK293 [11] = assay: Fluorescence intensity in buffer at 1 uM at pH <7 at 25 degC after 12 hrs using FAM-labeled compound by fluorescence spectroscopy

Drug degradation (HEK293 [1]): 20%
Drug degradation (HEK293 [2]): 50%
Drug uptake (HEK293 [3]): Active
Structure (SMILES): Cc1cn(CC(=O)N(CCNC(=O)CN(CCNC(=O)CN(CCNC(=O)CN(CCNC(=O)[C@H](CCCCN)NC(=O)COCCOCCNC(=O)COCCOCCNC(=O)[C@@H](N)CCCCN)C(=O)Cc2ccc(N)nc2)C(=O)Cn2cc(C)c(=O)[nH]c2=O)C(=O)Cc2ccc(N)nc2)CC(=O)NCCN(CC(=O)NCCN(CC(=O)NCCN(CC(=O)NCCN(CC(=O)NCCN(CC(=O)N[C@@H](CCCCN)C(=O)N[C@@H](CCCCN)C(=O)N[C@@H](CCCCN)C(N)=O)C(=O)Cc2ccc(N)nc2)C(=O)Cc2ccc(N)nc2)C(=O)Cn2cc(C)c(=O)[nH]c2=O)C(=O)Cn2cc(C)c(=O)[nH]c2=O)C(=O)Cc2ccc(N)nc2)c(=O)[nH]c1=O

Kd [4]: 7.35 nM
Structure (SMILES): Cc1cn(CC(=O)N(CCNC(=O)CN(CCNC(=O)CN(CCNC(=O)CN(CCNC(=O)[C@@H](N)CCCCN)C(=O)Cc2ccc(N)nc2)C(=O)Cn2cc(C)c(=O)[nH]c2=O)C(=O)Cc2ccc(N)nc2)CC(=O)NCCN(CC(=O)NCCN(CC(=O)NCCN(CC(=O)NCCN(CC(=O)NCCN(CC(=O)N[C@H](CCCCN)C(=O)N[C@@H](CCCCN)C(=O)N[C@H](CCCCN)C(N)=O)C(=O)Cc2ccc(N)nc2)C(=O)Cc2ccc(N)nc2)C(=O)Cn2cc(C)c(=O)[nH]c2=O)C(=O)Cn2cc(C)c(=O)[nH]c2=O)C(=O)Cc2ccc(N)nc2)c(=O)[nH]c1=O

Drug uptake [5]: Active
Drug uptake [6]: Active
Drug uptake [7]: Active
Drug uptake [8]: Active
Structure (SMILES): Cc1cn(CC(=O)N(CCNC(=O)CN(CCNC(=O)CN(CCNC(=O)CN(CCNC(=O)[C@@H](N)CCCCN)C(=O)Cc2ccc(N)nc2)C(=O)Cn2cc(C)c(=O)[nH]c2=O)C(=O)Cc2ccc(N)nc2)CC(=O)NCCN(CC(=O)NCCN(CC(=O)NCCN(CC(=O)NCCN(CC(=O)NCCN(CC(=O)N[C@@H](CCCCN)C(=O)N[C@@H](CCCCN)C(=O)N[C@@H](CCCCN)C(N)=O)C(=O)Cc2ccc(N)nc2)C(=O)Cc2ccc(N)nc2)C(=O)Cn2cc(C)c(=O)[nH]c2=O)C(=O)Cn2cc(C)c(=O)[nH]c2=O)C(=O)Cc2ccc(N)nc2)c(=O)[nH]c1=O

Fluorescence intensity (HEK293 [9]): Active
Fluorescence intensity (HEK293 [10]): Active
Fluorescence intensity (HEK293 [11]): Not Active
Structure (SMILES): Cc1cn(CC(=O)N(CCNC(=O)CN(CCNC(=O)CN(CCNC(=O)CN(CCNC(=O)[C@H](CCCCN)NC(=O)COCCOCCNC(=O)COCCOCCN)C(=O)Cn2ccc(N)nc2=O)C(=O)Cn2cc(C)c(=O)[nH]c2=O)C(=O)Cn2ccc(N)nc2=O)CC(=O)NCCN(CC(=O)NCCN(CC(=O)NCCN(CC(=O)NCCN(CC(=O)NCCN(CC(=O)N[C@@H](CCCCN)C(=O)N[C@@H](CCCCN)C(=O)N[C@@H](CCCCN)C(N)=O)C(=O)Cn2ccc(N)nc2=O)C(=O)Cn2ccc(N)nc2=O)C(=O)Cn2cc(C)c(=O)[nH]c2=O)C(=O)Cn2cc(C)c(=O)[nH]c2=O)C(=O)Cn2ccc(N)nc2=O)c(=O)[nH]c1=O
